Assay results gathered from unrelated publications.
Protocols differ between the studies behind these lines.
CTSL: Procathepsin L (CTSL, Homo sapiens, UniProt P07711)
P4HB: Protein disulfide-isomerase (P4HB, Homo sapiens, UniProt P07237)
NEU1: Sialidase-1 (NEU1, Homo sapiens, UniProt Q99519)

Compound | target | test | quantity | result
COCCC(=O)N[C@@H](CCC(N)=O)C(=O)N[C@@H](Cc1ccccc1)C(=O)N[C@@H](CCCNC(=N)N)C(=O)c1nc2ccccc2s1 | CTSL | cell-free assay | Ki | > 10 µM
O=C(O)c1cc(O)c(O)c(O)c1 | P4HB | enzyme activity, inhibitor, fluorescence | IC50 | > 500 µM
OB1OCc2cc(F)ccc21 | blaNDM-5 (Escherichia coli, UniProt G3K399) | enzyme activity, inhibitor | IC50 | 19.6 µM
O=C(O)C1=C[C@H](O)[C@@H](n2cc(-c3ccc(-c4ccccc4)cc3)nn2)[C@H]([C@H](O)[C@H](O)CO)O1 | NEU1 | enzyme activity, inhibitor | IC50 | > 500 µM
O=C(O[C@@H]1Cc2c(O)cc(O)cc2O[C@H]1c1ccc(O)c(O)c1)c1cc(O)c(O)c(O)c1 | P4HB | enzyme activity, inhibitor, fluorescence | IC50 | > 20 µM
CS(=O)(=O)N[C@@H](CCC(N)=O)C(=O)N[C@@H](Cc1ccccc1)C(=O)N[C@@H](CCCNC(=N)N)C(=O)c1nccs1 | CTSL | cell-free assay | Ki | > 10 µM
[Cl][Cd][Cl] | Voltage-dependent P/Q-type calcium channel subunit alpha-1A (Homo sapiens, UniProt O00555) | ion current, inhibitor, patch clamp | IC50 | 4.2 µM
CC(C)(C)CC(=O)N[C@H]1[C@H]([C@H](O)[C@H](O)CO)OC(C(=O)O)=C[C@@H]1O | NEU1 | enzyme activity, inhibitor | IC50 | 160 µM
